SR-BI DiI inh = blocks mouse SR-BI lipid uptake from DiI-HDL. Q61009. ldlA[mSR-BI] CHO cells, DiI-HDL uptake fluorescence, 3 h. inhibition, % at 12.5 µM. 320,000 compounds, 0.96% hits. AID 488896;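 active = mean replicate inhibition of at least 70% and a set share of replicates each scoring 70 or more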;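 also: 0% = median of neutral control wells and 100% = median of positive control wells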
ANO1 activ = activators or potentiators of mouse TMEM16A chloride channel; Q8BHY3; HEK293 TMEM16A/YFP-H148Q/I152L, iodide quench fluorescence; stronger effect = lower value; B-score at 10 µM; 340,000 compounds, 0.3% hits;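 active = fluorescence-ratio B-score plate-corrected deviation score at least 3 library SD below zero, with starting fluorescence score within 5 deviations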;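 also: channel opened by trigger with iodide after compound preincubation; score built on the fluorescence ratio of max minus min over baseline; more negative score means more quench and so TMEM16A activation or potentiation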
TMEM16A inh = inhibitors of mouse TMEM16A calcium-activated chloride channel; Q8BHY3; HEK293 TMEM16A/YFP iodide influx fluorescence, ionomycin; normalized B-score (activity score, 25-100; higher = stronger inhibition) at 10 µM; 310,000 compounds, 1.2% hits; AID 588511;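 active = ratio plate-corrected score three or more library SD toward inhibition, starting fluorescence score within five deviations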;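 also: score derived from kinetic fluorescence span divided by baseline fluorescence per well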
Kir21 inh = blocks the mouse Kir2.1 inward-rectifier potassium channel. P35561. HEK293-Kir2.1, FluxOR thallium flux fluorescence; stronger effect = lower value. B-score at 10 µM. 310,000 compounds, 0.85% hits. AID 1672;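 active = fluorescence ratio B-score at or below minus 3 SD of library scores, with starting-brightness B-score within 2 SD, cut at about -4.2 in these data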;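 also: channel flux triggered by added potassium and thallium sulfate stimulus; B-score of peak minus minimum fluorescence over baseline after thallium stimulus; more negative B-score means stronger Kir2.1 block with less thallium influx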
Target sequence (P35561 whole entry, looked up): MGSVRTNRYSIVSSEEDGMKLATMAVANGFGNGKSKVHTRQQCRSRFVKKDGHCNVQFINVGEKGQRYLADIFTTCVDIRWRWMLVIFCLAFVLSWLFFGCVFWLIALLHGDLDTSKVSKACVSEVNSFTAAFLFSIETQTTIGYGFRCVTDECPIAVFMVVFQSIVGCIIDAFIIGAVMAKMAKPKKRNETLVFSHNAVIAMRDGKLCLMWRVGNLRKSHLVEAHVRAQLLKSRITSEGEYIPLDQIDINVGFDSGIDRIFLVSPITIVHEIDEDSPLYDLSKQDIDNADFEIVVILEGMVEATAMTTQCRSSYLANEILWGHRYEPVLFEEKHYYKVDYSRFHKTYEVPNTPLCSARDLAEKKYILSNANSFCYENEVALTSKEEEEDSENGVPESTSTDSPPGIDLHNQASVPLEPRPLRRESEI
DNA FID counter = displaces DNA intercalator in HCV helicase counter-screen | inhibition, % at 7.9 µM | DNA fluorescent intercalator displacement, fluorescence | 290,000 compounds, 0.17% hits | AID 1845; in the data active = inhibition above about 37%;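 also: 0% = vehicle and 100% = reference compound; higher means more ethidium bromide displaced from hairpin DNA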
SR-BI DiI-HDL act = enhances SR-BI lipid uptake from DiI-HDL | activation, % at 12.5 µM | 320,000 compounds, 0.096% hits | CHO ldlA[mSR-BI] cells, DiI-HDL uptake fluorescence, 3 h; 100 = double the neutral-control signal;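 active = mean replicate activation of at least 60% and every replicate at or above 60%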;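 also: 0% = median plate neutral-control signal and 100% = twice that signal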
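Material – SR-BI-overexpressing, LDLR-lacking CHO cells · Medium – BSA-supplemented, HEPES-buffered Ham's F12, pH 7.4 · Doses – single concentration · Times – compound with DiI-HDL co-incubation, 3 h at 37 °C · Measured by – bottom-read fluorescence, 550/595 nm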
hERG ctr = counter-screen for Kir2.1 inhibitors: effect on human hERG; shares compounds with Kir21 inh; AID 2236; hERG-expressing cells, thallium flux; inhibition, % at 10 µM; 320 compounds, 20% hits;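 also: host cells are CHO cells stably expressing hERG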
KCNK9 inh = selectivity of Kir2.1 inhibitors: effect on human KCNK9; 320 compounds, 5% hits; AID 2329; KCNK9-expressing cells, ion flux inhibition; inhibition, % at 10 µM; shares compounds with Kir21 inh
Kir2-1 patch inh = blocks mouse Kir2.1 current in automated electrophysiology; shares compounds with Kir21 inh; Kir2.1 cells, automated patch-clamp current inhibition; inhibition, % at 25 µM; 320 compounds, 71% hits
Active calls of the source: *. Compounds with a hit are over-represented: about 3% of the library has one in this group of screens. Unless noted, no rule for the calls is given here.

What do the screens show for `O=C(O)c1cccc(NC(=O)c2cc(S(=O)(=O)N3CCOCC3)cs2)c1`?
SR-BI DiI inh: -10; ANO1 activ: inactive; TMEM16A inh: inactive; Kir21 inh: -0.12; DNA FID counter: -2; SR-BI DiI-HDL act: 10

Results for COc1ccc(S(=O)(=O)N2CCCCCC2)cc1Br ?
SR-BI DiI inh: 37; ANO1 activ: inactive; Kir21 inh: -0.9; DNA FID counter: 0; SR-BI DiI-HDL act: -37

Results for Cc1onc(-c2ccccc2)c1CNS(=O)(=O)c1cccc(Cl)c1 ?
SR-BI DiI inh: -14; ANO1 activ: inactive; TMEM16A inh: inactive; Kir21 inh: -9.8*; DNA FID counter: -12; SR-BI DiI-HDL act: 14; hERG ctr: inactive; KCNK9 inh: inactive; Kir2-1 patch inh: 12%*

Results for Cc1c(Cl)cccc1Nc1nc(NCCO)c2ccccc2n1 ?
SR-BI DiI inh: 3; ANO1 activ: inactive; TMEM16A inh: inactive; Kir21 inh: -9.5*; DNA FID counter: 18; SR-BI DiI-HDL act: -3; hERG ctr: inactive; KCNK9 inh: inactive; Kir2-1 patch inh: 31%*

How did Cc1onc(-c2ccccc2)c1CNS(=O)(=O)c1ccccc1 do in these assays?
SR-BI DiI inh: 12; ANO1 activ: inactive; TMEM16A inh: inactive; Kir21 inh: -2.8; DNA FID counter: -7; SR-BI DiI-HDL act: -12

How did O=C(COc1ccccc1CNCc1ccccc1)Nc1ccccc1 do in these assays?
SR-BI DiI inh: -5; ANO1 activ: inactive; TMEM16A inh: inactive; Kir21 inh: -10*; DNA FID counter: 20; SR-BI DiI-HDL act: 5; hERG ctr: 49%*; KCNK9 inh: inactive; Kir2-1 patch inh: 43%*

What do the screens show for `CSc1ccc(CN2CCC(CO)(CCOc3ccccc3)CC2)cc1`?
SR-BI DiI inh: -5; ANO1 activ: inactive; TMEM16A inh: inactive; Kir21 inh: -5.8*; DNA FID counter: 12; SR-BI DiI-HDL act: 5; hERG ctr: 73%*; KCNK9 inh: inactive; Kir2-1 patch inh: 7.3%*

Results for O=C(NCCCN1CCOCC1)c1ccc(CSc2ccc(Cl)cc2)cc1 ?
SR-BI DiI inh: 13; ANO1 activ: inactive; TMEM16A inh: inactive; Kir21 inh: -7.8*; DNA FID counter: 38*; SR-BI DiI-HDL act: -13; hERG ctr: 46%*; KCNK9 inh: inactive; Kir2-1 patch inh: 21%*

What do the screens show for `COc1ccccc1CNCc1ccc(OC)c2ccccc12`?
SR-BI DiI inh: -8; ANO1 activ: inactive; TMEM16A inh: inactive; Kir21 inh: -8.1*; SR-BI DiI-HDL act: 8; hERG ctr: inactive; KCNK9 inh: inactive; Kir2-1 patch inh: 42%*

What do the screens show for `C/C(=N\NC(=O)c1nnn(-c2nonc2N)c1-c1ccc2c(c1)OCO2)c1ccccc1`?
SR-BI DiI inh: -10; ANO1 activ: inactive; TMEM16A inh: inactive; Kir21 inh: 0.54; DNA FID counter: -10; SR-BI DiI-HDL act: 10

What do the screens show for `COc1cc(OC)c(OC)cc1/C=C/C(=O)OCC(=O)Nc1c(C)n(C)n(-c2ccccc2)c1=O`?
SR-BI DiI inh: 8; ANO1 activ: inactive; SR-BI DiI-HDL act: -8

Results for CCN(C[C@H]1N[C@@](Cc2ccccc2)(C(=O)OC)[C@H]2C(=O)N(Cc3ccccc3)C(=O)[C@@H]12)C(=O)COc1ccccc1 ?
SR-BI DiI inh: -3; SR-BI DiI-HDL act: 3

How did CCn1cc(C(=O)NCCc2ccccc2)c(=O)c2cc(S(=O)(=O)N(C)C)ccc21 do in these assays?
SR-BI DiI inh: 61; ANO1 activ: inactive; TMEM16A inh: inactive; Kir21 inh: 3.5; DNA FID counter: -12; SR-BI DiI-HDL act: -61; hERG ctr: inactive; KCNK9 inh: inactive; Kir2-1 patch inh: inactive

Assay outcomes (PubChem)
